Values joined by “and” are separate entries in the source; they are usually repeats but may differ in a detail not shown here. Equal entries are not always repeated.
Test system: U2OS
Assay: Multiplex assay against U2OS
Assay type: toxicity, cell-based
Conditions: human, number of replicates 2
In short: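 Compound was added to live cells that had been stained at seeding with Hoechst33342, BioTracker Green Microtubule Cytoskeleton Dye, MitoTracker Red and Annexin V Alexa Fluor 680, and imaging followed on a CQ1 microscope at 37°C and 5% CO2. CellPathfinder machine-learning gating divided cells into Hoechst high-intensity objects or normal cells, normal cells into healthy, pyknosed or fragmented nuclei, and pyknosed cells into mitotic or apoptotic. Tubulin, mitochondrial-mass and membrane-permeability phenotypes are per cents of healthy-nucleus cells.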

[1] = 12 h, 1 µM, compound concentration 1 uM
[2] = 12 h, 10 µM, compound concentration 10 uM
[3] = 24 h, 1 µM, compound concentration 1 uM
[4] = 24 h, 10 µM, compound concentration 10 uM
[5] = 48 h, 1 µM, compound concentration 1 uM
[6] = 48 h, 10 µM, compound concentration 10 uM

SMILES: CC(C)N1CCN(Cc2cnc(-c3cc(-c4cccc5[nH]ccc45)cc4[nH]ncc34)o2)CC1 [NEMIRALISIB]
- Population Apoptotic (%) [1]: 42% and 80%
- Population Fragmented Nuclei (%) [1]: 12% and 2%
- Population Healthy Nuclei (%) [1]: 70% and 85%
- Population Hoechst High Intensity Objects (%) [1]: 0%
- Population Membrane Permeable-Phenotype (%) [1]: 0% and 1%
- Population Mitochondria Different-Phenotype (%) [1]: 3% and 0%
- Population Mitotic Cells (%) [1]: 57% and 20%
- Population Normal (%) [1]: 100% and 99%
- Population Pyknosed Nuclei (%) [1]: 17% and 11%
- Population Tubulin-Different-Phenotype (%) [1]: 53% and 72%
- Population Apoptotic (%) [2]: 69% and 57%
- Population Fragmented Nuclei (%) [2]: 13%
- Population Healthy Nuclei (%) [2]: 62% and 65%
- Population Hoechst High Intensity Objects (%) [2]: 0%
- Population Membrane Permeable-Phenotype (%) [2]: 15% and 8%
- Population Mitotic Cells (%) [2]: 30% and 42%
- Population Normal (%) [2]: 100%
- Population Pyknosed Nuclei (%) [2]: 24% and 20%
- Population Tubulin-Different-Phenotype (%) [2]: 18% and 30%
- Population Apoptotic (%) [3]: 60% and 80%
- Population Fragmented Nuclei (%) [3]: 4% and 3%
- Population Healthy Nuclei (%) [3]: 72% and 87%
- Population Hoechst High Intensity Objects (%) [3]: 0%
- Population Membrane Permeable-Phenotype (%) [3]: 0% and 1%
- Population Mitochondria Different-Phenotype (%) [3]: 0% and 2%
- Population Mitotic Cells (%) [3]: 40% and 19%
- Population Normal (%) [3]: 100% and 99%
- Population Pyknosed Nuclei (%) [3]: 22% and 9%
- Population Tubulin-Different-Phenotype (%) [3]: 59% and 78%
- Population Apoptotic (%) [4]: 33% and 60%
- Population Fragmented Nuclei (%) [4]: 10%
- Population Healthy Nuclei (%) [4]: 52% and 55%
- Population Hoechst High Intensity Objects (%) [4]: 2% and 0%
- Population Membrane Permeable-Phenotype (%) [4]: 4% and 8%
- Population Mitochondria Different-Phenotype (%) [4]: 36% and 43%
- Population Mitotic Cells (%) [4]: 66% and 39%
- Population Normal (%) [4]: 97% and 99%
- Population Pyknosed Nuclei (%) [4]: 37% and 34%
- Population Tubulin-Different-Phenotype (%) [4]: 32% and 33%
- Population Apoptotic (%) [5]: 47% and 70%
- Population Fragmented Nuclei (%) [5]: 4% and 3%
- Population Healthy Nuclei (%) [5]: 74% and 88%
- Population Hoechst High Intensity Objects (%) [5]: 0%
- Population Membrane Permeable-Phenotype (%) [5]: 1% and 2%
- Population Mitochondria Different-Phenotype (%) [5]: 1% and 0%
- Population Mitotic Cells (%) [5]: 52% and 29%
- Population Normal (%) [5]: 100%
- Population Pyknosed Nuclei (%) [5]: 20% and 8%
- Population Tubulin-Different-Phenotype (%) [5]: 81% and 76%
- Population Apoptotic (%) [6]: 60% and 67%
- Population Fragmented Nuclei (%) [6]: 23% and 8%
- Population Healthy Nuclei (%) [6]: 25% and 55%
- Population Hoechst High Intensity Objects (%) [6]: 3% and 2%
- Population Membrane Permeable-Phenotype (%) [6]: 12% and 11%
- Population Mitochondria Different-Phenotype (%) [6]: 37% and 35%
- Population Mitotic Cells (%) [6]: 39% and 32%
- Population Normal (%) [6]: 96% and 97%
- Population Pyknosed Nuclei (%) [6]: 51% and 35%
- Population Tubulin-Different-Phenotype (%) [6]: 25% and 38%

SMILES: CS(=O)(=O)c1ccc(C(=O)Nc2cccc(COc3cc(F)c(Br)cc3CN3CC[C@H](O)C3)c2)c(Cl)c1.O=CO
- Population Apoptotic (%) [1]: 62% and 55%
- Population Hoechst High Intensity Objects (%) [1]: 0%
- Population Pyknosed Nuclei (%) [1]: 19% and 14%
- Population Apoptotic (%) [2]: 66% and 54%
- Population Healthy Nuclei (%) [2]: 36% and 74%
- Population Hoechst High Intensity Objects (%) [2]: 0%
- Population Pyknosed Nuclei (%) [2]: 20% and 16%
- Total Cell Count [2]: 90 and 192
- Population Apoptotic (%) [3]: 50% and 66%
- Population Healthy Nuclei (%) [3]: 56%
- Population Hoechst High Intensity Objects (%) [3]: 0%
- Population Pyknosed Nuclei (%) [3]: 20% and 10%
- Population Apoptotic (%) [4]: 82% and 73%
- Population Healthy Nuclei (%) [4]: 33%
- Population Hoechst High Intensity Objects (%) [4]: 0%
- Population Pyknosed Nuclei (%) [4]: 19% and 26%
- Total Cell Count [4]: 86 and 214
- Population Apoptotic (%) [5]: 58% and 92%
- Population Fragmented Nuclei (%) [5]: 22%
- Population Healthy Nuclei (%) [5]: 58%
- Population Hoechst High Intensity Objects (%) [5]: 0%
- Population Pyknosed Nuclei (%) [5]: 19% and 10%
- Population Apoptotic (%) [6]: 88% and 84%
- Population Healthy Nuclei (%) [6]: 26%
- Population Hoechst High Intensity Objects (%) [6]: 0%
- Population Pyknosed Nuclei (%) [6]: 28%

SMILES: CNS(=O)(=O)c1ccc(N(C)C)c(Nc2ncnc3cc(OC)c(OC)cc23)c1
- Population Apoptotic (%) [1]: 100% and 61%
- Population Healthy Nuclei (%) [1]: 73% and 84%
- Population Hoechst High Intensity Objects (%) [1]: 0%
- Population Membrane Permeable-Phenotype (%) [1]: 0%
- Population Mitochondria Different-Phenotype (%) [1]: 0%
- Population Normal (%) [1]: 100% and 99%
- Population Pyknosed Nuclei (%) [1]: 11% and 12%
- Population Tubulin-Different-Phenotype (%) [1]: 73% and 87%
- Population Apoptotic (%) [2]: 50% and 64%
- Population Healthy Nuclei (%) [2]: 44% and 86%
- Population Hoechst High Intensity Objects (%) [2]: 0%
- Population Membrane Permeable-Phenotype (%) [2]: 3% and 2%
- Population Mitochondria Different-Phenotype (%) [2]: 0% and 2%
- Population Mitotic Cells (%) [2]: 50% and 35%
- Population Normal (%) [2]: 100%
- Population Pyknosed Nuclei (%) [2]: 20% and 10%
- Population Tubulin-Different-Phenotype (%) [2]: 42% and 64%
- Total Cell Count [2]: 59 and 156
- Population Apoptotic (%) [3]: 60% and 71%
- Population Healthy Nuclei (%) [3]: 60% and 88%
- Population Hoechst High Intensity Objects (%) [3]: 0%
- Population Membrane Permeable-Phenotype (%) [3]: 5% and 1%
- Population Mitochondria Different-Phenotype (%) [3]: 0% and 1%
- Population Mitotic Cells (%) [3]: 40% and 28%
- Population Normal (%) [3]: 100%
- Population Pyknosed Nuclei (%) [3]: 16% and 9%
- Population Tubulin-Different-Phenotype (%) [3]: 72% and 88%
- Population Apoptotic (%) [4]: 87% and 63%
- Population Healthy Nuclei (%) [4]: 66% and 82%
- Population Hoechst High Intensity Objects (%) [4]: 0%
- Population Membrane Permeable-Phenotype (%) [4]: 5% and 3%
- Population Mitochondria Different-Phenotype (%) [4]: 5% and 1%
- Population Mitotic Cells (%) [4]: 12% and 36%
- Population Normal (%) [4]: 100% and 99%
- Population Pyknosed Nuclei (%) [4]: 13% and 14%
- Population Tubulin-Different-Phenotype (%) [4]: 51% and 64%
- Population Apoptotic (%) [5]: 50% and 76%
- Population Healthy Nuclei (%) [5]: 69% and 90%
- Population Hoechst High Intensity Objects (%) [5]: 0%
- Population Membrane Permeable-Phenotype (%) [5]: 4% and 0%
- Population Mitochondria Different-Phenotype (%) [5]: 2% and 0%
- Population Mitotic Cells (%) [5]: 50% and 23%
- Population Normal (%) [5]: 100%
- Population Pyknosed Nuclei (%) [5]: 10% and 5%
- Population Tubulin-Different-Phenotype (%) [5]: 82% and 92%
- Population Apoptotic (%) [6]: 83% and 66%
- Population Healthy Nuclei (%) [6]: 52% and 78%
- Population Hoechst High Intensity Objects (%) [6]: 0%
- Population Membrane Permeable-Phenotype (%) [6]: 13% and 5%
- Population Mitochondria Different-Phenotype (%) [6]: 1% and 5%
- Population Mitotic Cells (%) [6]: 16% and 33%
- Population Normal (%) [6]: 99%
- Population Pyknosed Nuclei (%) [6]: 11% and 14%
- Population Tubulin-Different-Phenotype (%) [6]: 58% and 68%
